Measurements: PubChem BioAssay AID493236 (Broad Institute, 2011)
Records with an inconclusive call do not appear. Active and inactive are the calls of the source.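 How the source made its calls: active means luminescence cut by more than half of the full-inhibition control window in a dose series; inconclusive means no clear call, values can overlap the other calls; inactive means signal rising instead of falling, or the rest.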

test system: proteasome chymotrypsin-like activity (human); assay: inhibition of cellular proteasome chymotrypsin-like cleavage – cell-based, U2OS, luminescence, dry powder, set 4, counter-screen for HIF pathway activator project, dose response (AID 493236); conditions: U2OS cells, Proteasome-Glo chymotrypsin luminescence; series mostly up to 38 µM
Summary of the method: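 System: U2OS cells. Input: 2,500 U2OS cells per well. Compound dosing: 8-point threefold dilution series, source stock top 16.5 mM. Timing: 24 h plating, 4 h compound, 2 h reagent. Technique: Proteasome-Glo luminescence. Evaluation: percent activity relative to MG132 and DMSO. Controls: MG132 (1 µM) and DMSO. Repeats: each compound tested in duplicate.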

Structure (SMILES) | outcome
CC1CN(Cc2ccc(O)c3ncccc23)CC(C)O1 (stereo not given) | inactive
C[C@@H](Nc1nc(-c2ccccn2)nnc1-c1ccccc1)c1ccccc1 | inactive
O=C(NCCCn1ccnc1)c1cc(-c2ccccc2)on1 | inactive
COc1cccc(CNc2nc(-c3ccccn3)nnc2-c2ccccc2)c1 | inactive
O=C(c1cc(-c2ccccc2)on1)N1CCC(N2CCOCC2)CC1 | inactive
O=C(Nc1ncc(-c2ccccc2)o1)c1cc(-c2ccccc2)on1 | inactive
c1ccc(-c2nnc(-c3ccccn3)nc2NCC2CCOCC2)cc1 | inactive
C[C@H](Nc1nc(-c2ccccn2)nnc1-c1ccccc1)C1CCCCC1 | inactive
COc1ccc(CNc2nc(-c3ccccn3)nnc2-c2ccccc2)cc1 | inactive
Oc1ccc(CN2CCC(Cc3ccccc3)CC2)c2cccnc12 | inactive
c1ccc(-c2nnc(-c3ccccn3)nc2NCCc2ccccn2)cc1 | inactive
OCC1CCN(c2nc(-c3ccccn3)nnc2-c2ccccc2)CC1 | inactive
O=C(Nc1ccc2ccccc2n1)c1cc(-c2ccccc2)on1 | inactive
c1ccc(-c2nnc(-c3ccccn3)nc2NCC2CCCCC2)cc1 | inactive
CCCCNC(=O)c1cc(-c2ccccc2)on1 | inactive
c1ccc(-c2nnc(-c3ccccn3)nc2Nc2cnc3ccccc3n2)cc1 | inactive
CN1CCN(C(=O)c2cc(-c3ccccc3)on2)CC1 | inactive
OCCCNc1nc(-c2ccccn2)nnc1-c1ccccc1 | inactive
c1ccc(CCNc2nc(-c3ccccn3)nnc2-c2ccccc2)cc1 | inactive
c1ccc(-c2nnc(-c3ccccn3)nc2NCC2CC2)cc1 | inactive
